Data on two compounds can be found in paper PMC10286293 (ACS Omega, 2023).

SMILES strings stand for the structures. A value given as a limit tells only on which side of the number the result lay.

Series [1] is described as follows: Intrinsic dissolution rate in pure water. In kind it is physicochemical. The note with it: 310 K, 100 rpm.
The test system of a further series is S. aureus. Briefly: Antibacterial activity. The format is cell-based, Staphylococcus aureus. Particulars: Figure 9, trimethoprim vs compound 1 vs 5-fluorouracil. The procedure, abridged: (§1)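 Two-fold broth microdilution at ten concentrations (32, 16, 8, 4, 2, 1, 0.5, 0.25, 0.125, 0.0625 μg/mL) of test compound with bacterial suspension in medium. Medium-only and bacteria-plus-medium controls were included. Plates were incubated at 310 K for 24 h, and OD600 gave the MIC.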

A further series is described as follows: Hygroscopicity test. The note with it: for percentage weight gain on the first day: 298 K, relative humidity 90 ± 5%; for hygroscopicity class (Chinese Pharmacopoeia): by weight gain. In kind it is physicochemical.
For another series, the system named is mice. The note with it: cited from earlier work.
Series [2] has as its system human colon cancer cells (SW480). Briefly: In vitro anticancer activity, MTT assay. The format is cell-based. The note with it: SW480 (human rectal cancer cells), MTT, 24, 48, 72 h, dose-dependent. The method, boiled down: (§2)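 Cells were grown in DMEM with 10% FBS, 1% penicillin and 1% streptomycin at 37 °C, 5% CO2, and used in log phase (85–95% confluent). They were seeded at 3 × 10^5 cells/mL, grown 24 h, then exposed to a range of test compound concentrations for 24, 48 or 72 h, with a positive control. MTT (5 mg/mL stock) was added for 4 h at 37 °C. Formazan was dissolved in DMSO and read at 490 nm after 10 min shaking, with blank-well correction.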

Series [3] has as its system breast cancer cells (MDA-MB-231). Briefly: In vitro anticancer activity, MTT assay. In kind it is cell-based, human. Particulars: MDA-MB-231 breast cancer cells, MTT, 24, 48, 72 h, dose-dependent. The procedure, abridged:
as §2
(In general: Tetrazolium dyes change colour on reduction, which living cells bring about.)

The test system of a further series is P. aeruginosa. The series is described as follows: Antibacterial activity. In kind it is cell-based, Pseudomonas aeruginosa. Particulars: Figure 9, trimethoprim vs compound 1 vs 5-fluorouracil. The procedure, abridged: as §1
The next series relates to S. dysenteriae. Briefly: Antibacterial activity. The format is cell-based, Shigella dysenteriae. The note with it: Figure 9, trimethoprim vs compound 1 vs 5-fluorouracil. The procedure, abridged:
as §1

Series [4] deals with lung cancer cells (H1299). The series is described as follows: In vitro anticancer activity, MTT assay. In kind it is cell-based, human. The note with it: MTT, 24, 48, 72 h, dose-dependent. The method, boiled down:
as §2

The subject of a further series is S. pneumoniae. The series is described as follows: Antibacterial activity. In kind it is cell-based, Streptococcus pneumoniae. Particulars: Figure 9, trimethoprim vs compound 1 vs 5-fluorouracil. The procedure, abridged: as §1

`COc1cc(Cc2cnc(N)nc2N)cc(OC)c1OC` [trimethoprim]: the “IDR (intrinsic dissolution rate)” value in series [1] worked out at 0.039 mg cm^–2 min^–1. Moreover, in the series on S. aureus, the “antibacterial activity, comparison in words” value is “greater than that of compound 1”. Also, in the series “Hygroscopicity test”, the “percentage weight gain on the first day” value stood at 0.20% and the “hygroscopicity class (Chinese Pharmacopoeia)” value is “slightly hygroscopic (slightly hygroscopic ≥ 0.2%)”. The “oral LD50” value in the series with mice is recorded as above 5300 mg/kg.

On to `O=c1[nH]cc(F)c(=O)[nH]1` [5-fluorouracil], for which the “inhibition effect on cancer cells” value in series [2], in series [3] and in series [4] was “significant inhibition effect” each time. For the same compound, the “antibacterial activity, comparison in words” value in the series on S. aureus, in the series with P. aeruginosa, in the series on S. dysenteriae and in the series on S. pneumoniae was “the greatest” in each case. The “percentage weight gain on the first day” value in the series “Hygroscopicity test” is listed as 0.19%. In addition, in the series “Hygroscopicity test”, the “hygroscopicity class (Chinese Pharmacopoeia)” value is listed as “slightly hygroscopic (slightly hygroscopic ≥ 0.2%)”. Besides, the “oral LD50” value in the series with mice was 220 mg/kg.
